From ChEMBL document CHEMBL1129520 (J Med Chem, 1996) come the findings set out here.

Test [1] addresses T1, Histamine H3 receptor (Rattus norvegicus, UniProt Q9QYN8). Briefly: Binding affinity towards Histamine H3 receptor on synaptosomes from rat cerebral cortex. The class given is subcellular, Brain. In short, it runs like this:
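Rat cerebral cortex homogenized in ice-cold 50 mM Na2HPO4/KH2PO4, pH 7.5, then washed membranes after two differential centrifugations. Incubated 60 min at 25 °C with [3H]-(R)-α-methylhistamine and drugs at various concentrations. Stopped by ice-cold dilution, vacuum-filtered through glass-fibre filters, scintillation counted. Nonspecific binding defined with 3 µM thioperamide.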

Test [2] deals with T1, Histamine H3 receptor. The test is described as follows: (§1) In vitro antagonistic activity tested against Histamine H3 receptor on synaptosomes from rat cerebral cortex. The format is functional, subcellular, Brain. The essentials: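 Preloaded 30 min with L-[3H]histidine (0.4 µM) at 37 °C in modified Krebs-Ringer. Washed, resuspended in 2 mM K+ medium, then depolarized 2 min with 2 or 30 mM K+ (final). […] Stopped by rapid centrifugation; liquid scintillation. Ki by Cheng-Prusoff; mean ± SEM, ≥3 determinations.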

For test [3], the target named is Histamine H2 receptor (Cavia porcellus) (UniProt P47747). The test is described as follows: […] activity tested against histamine H2 receptor on guinea pig atrium. The format is functional, tissue-based. To be noted: Cardiac atrium. In short, it runs like this: (§2)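 Isolated, spontaneously beating guinea pig right atrium, standard functional H2 method. Each test run at least in triplicate.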
Chain of Histamine H2 receptor (Cavia porcellus) (P47747 whole entry): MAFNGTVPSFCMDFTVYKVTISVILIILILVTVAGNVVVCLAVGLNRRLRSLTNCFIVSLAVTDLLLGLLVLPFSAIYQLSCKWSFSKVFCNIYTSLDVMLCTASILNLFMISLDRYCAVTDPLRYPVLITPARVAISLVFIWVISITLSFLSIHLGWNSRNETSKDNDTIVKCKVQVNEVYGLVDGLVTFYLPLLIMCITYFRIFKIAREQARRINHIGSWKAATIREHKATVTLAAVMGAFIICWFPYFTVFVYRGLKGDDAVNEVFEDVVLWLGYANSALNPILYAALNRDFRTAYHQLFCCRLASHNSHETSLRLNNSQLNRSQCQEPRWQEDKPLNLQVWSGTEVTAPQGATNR

The target in test [4] is Histamine H1 receptor (Cavia porcellus) (UniProt P31389). The test is described as follows: […] activity tested against histamine H1 receptor on guinea pig ileum. The class given is functional, tissue-based. The essentials:
(§3)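 Isolated guinea pig ileum, standard functional H1 method. Each test run at least in triplicate.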

The target of test [5] is Histamine H3 receptor (Mus musculus) (UniProt P58406). The test is described as follows: In vivo antagonistic activity was tested against histamine H3 receptor after oral administration to mouse. The class given is functional, organism-based. The essentials: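 Swiss mice dosed perorally. Read-out was the increase in brain Nτ-methylhistamine levels.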
Chain of Histamine H3 receptor (Mus musculus) (P58406 whole entry): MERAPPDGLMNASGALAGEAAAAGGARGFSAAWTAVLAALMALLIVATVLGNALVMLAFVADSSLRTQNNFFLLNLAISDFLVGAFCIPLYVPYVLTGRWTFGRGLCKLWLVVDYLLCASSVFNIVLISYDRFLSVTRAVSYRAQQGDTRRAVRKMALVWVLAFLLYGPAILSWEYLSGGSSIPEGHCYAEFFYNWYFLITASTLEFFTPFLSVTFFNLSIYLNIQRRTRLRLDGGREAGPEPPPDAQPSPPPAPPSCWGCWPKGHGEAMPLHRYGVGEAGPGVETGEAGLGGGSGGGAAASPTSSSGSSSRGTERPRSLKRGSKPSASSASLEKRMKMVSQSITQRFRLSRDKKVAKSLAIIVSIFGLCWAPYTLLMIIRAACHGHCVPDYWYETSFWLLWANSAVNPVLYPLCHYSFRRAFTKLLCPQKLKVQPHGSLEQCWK
In test [6] the target is Histamine H2 receptor (Cavia porcellus) (UniProt P47747). The test is described as follows: […] activity against histamine H2 receptor on guinea pig atrium. The format is functional, tissue-based. The settings on record: Cardiac atrium. The essentials:
as §2

In test [7] the target is Histamine H1 receptor (Cavia porcellus) (UniProt P31389). The test is described as follows: […] activity against histamine H1 receptor on guinea pig ileum. The class given is functional, tissue-based. The essentials: as §3
Chain of Histamine H1 receptor (Cavia porcellus) (P31389 whole entry): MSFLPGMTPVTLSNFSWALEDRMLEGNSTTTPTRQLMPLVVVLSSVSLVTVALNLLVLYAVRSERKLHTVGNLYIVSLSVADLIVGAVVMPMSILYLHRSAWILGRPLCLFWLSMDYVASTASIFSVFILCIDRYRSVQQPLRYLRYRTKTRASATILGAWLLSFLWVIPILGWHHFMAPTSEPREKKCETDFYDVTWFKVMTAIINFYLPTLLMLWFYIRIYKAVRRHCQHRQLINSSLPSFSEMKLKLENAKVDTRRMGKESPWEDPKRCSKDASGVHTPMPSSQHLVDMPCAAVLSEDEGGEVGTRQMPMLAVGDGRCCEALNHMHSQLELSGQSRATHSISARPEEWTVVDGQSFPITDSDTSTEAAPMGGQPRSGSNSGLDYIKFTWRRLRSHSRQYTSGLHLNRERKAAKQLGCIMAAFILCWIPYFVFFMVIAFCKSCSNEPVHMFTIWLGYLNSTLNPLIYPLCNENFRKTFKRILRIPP
In test [8] the target is T1, Histamine H3 receptor. Described as §1. The format is functional, subcellular, Brain. In short, it runs like this:
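Rat cerebral cortex synaptosomes preincubated 30 min at 37 °C with L-[3H]histidine (0.4 µM) in modified Krebs-Ringer, washed, resuspended in 2 mM K+ medium. […] Ki via Cheng-Prusoff; mean ± SEM, at least three determinations.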
The source holds these as a separate data set.

Test [9] addresses T1, Histamine H3 receptor. Briefly: In vitro antagonistic activity against histamine H3 receptor on rat cerebral cortex. The class given is functional, tissue-based. In short, it runs like this: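 Synaptosomes were preloaded 30 min with L-[3H]histidine (0.4 µM) at 37 °C in modified Krebs-Ringer, then washed and resuspended in 2 mM K+ medium. […] The reaction was stopped by centrifugation and read by scintillation. Ki by Cheng-Prusoff, mean ± SEM, n≥3.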

Structures are written as SMILES.

T1 sequence (Q9QYN8 whole entry): as the sequence (P58406 whole entry) above, with A15T, T286A, G290A, H387R, V389I counted along it

Consider `O=C(Nc1ccccc1I)OCCCc1cnc[nH]1`, for which the Ki is 25.1 nM on Histamine H3 receptor [1] and 25 nM at Histamine H3 receptor [2].
The matching figures for `Nc1c(I)cc(C(=O)OCCCc2cnc[nH]2)cc1I`: 31.6 nM and 146 nM.
Consider `O=C(Nc1ccc(I)cc1)OCCCc1c[nH]cn1`, for which the -Log KB in [3] was determined as 5.3; in test [4] it was 4.4. The same compound yielded an ED50 in test [5] greater than 10 mg/kg.
Take `O=C(Nc1cccc(I)c1)OCCCc1cnc[nH]1`: the Ki at Histamine H3 receptor [1] is 7.94 nM; on Histamine H3 receptor [2] it was 16 nM.
Regarding `O=C(NCc1ccc(I)cc1)OCCCc1c[nH]cn1`, the -Log KB in test [3] amounted to 4.5; in test [4], 5.1. Further, the inhibitory constant (Ki) is 12.6 nM on Histamine H3 receptor [1] and 12 nM at Histamine H3 receptor [2].
`O=C(OCCCc1c[nH]cn1)c1cccc(I)c1`: the -Log KB in [3] is 3.8; in test [4] it was 4.8. The Ki on Histamine H3 receptor [1] was 3.98 nM; on Histamine H3 receptor [2], 25 nM.
For the compound `Nc1c(I)cc(C(=O)OCCCc2c[nH]cn2)cc1I`, the -Log KB worked out at 4.6 in test [3] and 5.9 in test [4].
`COc1ccc(CCC(=O)OCCCc2c[nH]cn2)cc1I`: the -Log KB was 4.5 in test [3] and less than 4 in test [4].
With `Brc1ccc(COCCCc2c[nH]cn2)cc1`, the Kb was 12.6 µM in test [6] and 1260 nM in [7]. The inhibition constant Ki was 1.26 nM on Histamine H3 receptor [1] and 14 nM on Histamine H3 receptor [2]. The same compound had an ED50 in [5] greater than 10 mg/kg.
With `O=C(Nc1ccc(I)cc1)OCCCc1cnc[nH]1`, the results for the Ki on Histamine H3 receptor [1], on Histamine H3 receptor [8] and on Histamine H3 receptor [2] were 7.94 nM, 10 nM and 11 nM, respectively.
In the case of `Ic1ccc(CCCOCCCc2c[nH]cn2)cc1`, the -Log KB in test [3] is 5.1; in test [4] it was 5.2. Besides, the Ki was 7.94 nM on Histamine H3 receptor [1] and 35 nM at Histamine H3 receptor [2].
On to `Ic1ccc(COCCCc2c[nH]cn2)cc1` [IODOPROXYFAN], for which the -Log KB was found to be 5.2 in test [3] and 5.8 in test [4]. Besides, the Ki is 1 nM on Histamine H3 receptor [1] and 5 nM at Histamine H3 receptor [2]. In test [5], the ED50 is greater than 10 mg/kg.
On to `O=C(Cc1ccc(I)cc1)OCCCc1c[nH]cn1`, for which the -Log KB in test [3] is 3.6; in [4], 4.5.
As to `Cc1ccc(C(=O)OCCCc2c[nH]cn2)cc1I`, the -Log KB in test [3] worked out at 4.2; in [4], 4.9.
For the compound `O=C(OCCCc1cnc[nH]1)c1ccccc1I`, the Ki on Histamine H3 receptor [1] is 20 nM; at Histamine H3 receptor [2], 39 nM.
As to `O=C(OCCCc1c[nH]cn1)c1ccc(I)cc1`, the -Log KB in [3] amounted to 4.5; in test [4] it was 4.2.
As to `O=C(CCCc1ccc(I)cc1)OCCCc1c[nH]cn1`, the -Log KB in [3] turned out to be 4; in [4], 4.8.
With `O=C(Cc1ccc(I)cc1)OCCCc1cnc[nH]1`, the Ki at Histamine H3 receptor [1] was 12.6 nM; at Histamine H3 receptor [2], 14 nM.
Consider `COc1ccc(CCC(=O)OCCCc2cnc[nH]2)cc1I`, for which the Ki on Histamine H3 receptor [1] is 200 nM; at Histamine H3 receptor [2], 232 nM.
With `O=C(Nc1cccc(I)c1)OCCCc1c[nH]cn1`, the figures for the -Log KB in [3] and in test [4] were 5.3 and 5.1, respectively.
As for `Ic1ccc(OCCCc2c[nH]cn2)cc1`, the figures for the -Log KB in test [3] and in test [4] were 5.2 and 6.2, respectively.
In the case of `O=C(CCCc1ccc(I)cc1)OCCCc1cnc[nH]1`, the values for the Ki on Histamine H3 receptor [1] and on Histamine H3 receptor [2] were 31.6 nM and 41 nM, respectively.
`O=C(OCCCc1cnc[nH]1)c1ccc(I)cc1`: the Ki on Histamine H3 receptor [1] is 7.94 nM; on Histamine H3 receptor [2], 20 nM.
`S=C(NC1CCCCC1)N1CCC(c2cnc[nH]2)CC1` [THIOPERAMIDE] came in with a Kb in test [6] greater than 10 µM. In addition, the values for the Ki at Histamine H3 receptor [8] and at Histamine H3 receptor [9] were 3.98 nM and 2 nM, respectively.
With `O=C(Nc1ccccc1I)OCCCc1c[nH]cn1`, the -Log KB was found to be 4.6 in [3] and 4.8 in test [4].
The matching figures for `Ic1cccc(OCCCc2c[nH]cn2)c1`: 5.6 and 6.2.
As for `Cc1ccc(C(=O)OCCCc2cnc[nH]2)cc1I`, the figures for the Ki on Histamine H3 receptor [1] and on Histamine H3 receptor [2] were 5.01 nM and 30 nM, respectively.
On to `Ic1cccc(COCCCc2c[nH]cn2)c1`, for which the -Log KB in [3] and in [4] was 5.8 throughout. Moreover, the inhibition constant Ki at Histamine H3 receptor [1] is 1.26 nM; on Histamine H3 receptor [2], 7 nM. This compound gave an ED50 in [5] greater than 10 mg/kg.
`Ic1cccc(OCCCc2cnc[nH]2)c1`: the Ki is 2.51 nM on Histamine H3 receptor [1] and 17 nM at Histamine H3 receptor [2].
Consider `Cc1[nH]cnc1CSCCNC(=N)NCCCc1c[nH]cn1` [IMPROMIDINE], for which the Kb in test [6] was 0.501 µM; in [7] it was greater than 10000 nM. This compound showed a Ki on Histamine H3 receptor [8] of 63.1 nM.
Consider `O=C(OCCCc1c[nH]cn1)c1ccccc1I`, for which the -Log KB was 4.6 in test [3] and 5.9 in [4].
With `O=C(CCc1ccc(I)cc1)OCCCc1c[nH]cn1`, the -Log KB in [3] was 3.6; in test [4], 4.8. For the same compound, the Ki on Histamine H3 receptor [1] is 79.4 nM; at Histamine H3 receptor [2], 47 nM.
`Ic1ccc(OCCCc2cnc[nH]2)cc1`: the figures for the Ki at Histamine H3 receptor [1] and on Histamine H3 receptor [2] were 3.16 nM and 22 nM, respectively.
Take `OCCCc1c[nH]cn1`: the figures for the Ki on Histamine H3 receptor [1] and on Histamine H3 receptor [8] were 631 nM and 398 nM, respectively. The compound further registered an ED50 in test [5] greater than 10 mg/kg.
